# The M2OR odorant receptor database
# Residue numbers refer to the chain shown, from its start.
# Tests used:
# Conditions in all cases: stereoisomer not certain
# OR2B3 (Homo sapiens) = biological target: T1, OR2B3 (Homo sapiens) (UniProt O76000)
# T1 sequence (whole entry): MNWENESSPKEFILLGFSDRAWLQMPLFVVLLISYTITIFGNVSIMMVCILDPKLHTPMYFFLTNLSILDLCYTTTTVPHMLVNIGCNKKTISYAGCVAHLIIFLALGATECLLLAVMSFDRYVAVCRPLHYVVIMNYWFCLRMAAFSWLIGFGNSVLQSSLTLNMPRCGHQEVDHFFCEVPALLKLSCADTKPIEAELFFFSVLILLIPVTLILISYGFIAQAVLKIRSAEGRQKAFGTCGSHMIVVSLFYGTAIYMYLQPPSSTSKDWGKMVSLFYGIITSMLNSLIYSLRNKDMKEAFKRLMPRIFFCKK
# Outline: (§1)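 Each receptor–molecule pair is labelled responsive or non-responsive (inactive) according to whether the original authors judged the measured signal statistically different from baseline. The data were taken from the main text and supplementary material of published papers and checked for typos and inconsistencies. Assay methods differed by source, with transient luciferase assays in mammalian cell lines being common.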
# OR2B6 (Homo sapiens) = biological target: T2, OR2B6 (Homo sapiens) (UniProt P58173)
# T2 sequence (whole entry): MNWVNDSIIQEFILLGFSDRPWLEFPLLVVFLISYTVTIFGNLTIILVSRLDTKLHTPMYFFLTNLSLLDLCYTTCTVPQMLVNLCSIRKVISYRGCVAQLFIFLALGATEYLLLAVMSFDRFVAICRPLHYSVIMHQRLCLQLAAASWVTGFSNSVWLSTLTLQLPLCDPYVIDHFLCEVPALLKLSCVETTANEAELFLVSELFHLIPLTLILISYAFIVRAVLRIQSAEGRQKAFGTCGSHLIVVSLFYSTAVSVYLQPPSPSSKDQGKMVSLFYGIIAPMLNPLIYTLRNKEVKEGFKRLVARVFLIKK
# Outline: as §1
# OR2BB [1] = tested on: T3, OR2BB
# T3 sequence (whole entry): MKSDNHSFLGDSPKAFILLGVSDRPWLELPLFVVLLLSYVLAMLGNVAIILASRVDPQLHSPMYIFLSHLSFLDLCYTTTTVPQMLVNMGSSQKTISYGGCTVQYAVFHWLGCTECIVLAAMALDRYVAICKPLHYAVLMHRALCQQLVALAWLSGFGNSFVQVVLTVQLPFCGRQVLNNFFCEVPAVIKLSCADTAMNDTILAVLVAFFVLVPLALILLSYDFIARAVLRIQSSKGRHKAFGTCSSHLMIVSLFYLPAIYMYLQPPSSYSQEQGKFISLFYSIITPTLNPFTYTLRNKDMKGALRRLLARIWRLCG
# Outline: as §1
# OR2BB [2] = tested on: T4, OR2BB; remark: listed apart in the source
# T4 sequence (whole entry): T3 sequence (whole entry) with D223G
# Outline: as §1
# OR2C1 (Homo sapiens) = biological target: T5, OR2C1 (Homo sapiens) (UniProt O95371)
# T5 sequence (whole entry): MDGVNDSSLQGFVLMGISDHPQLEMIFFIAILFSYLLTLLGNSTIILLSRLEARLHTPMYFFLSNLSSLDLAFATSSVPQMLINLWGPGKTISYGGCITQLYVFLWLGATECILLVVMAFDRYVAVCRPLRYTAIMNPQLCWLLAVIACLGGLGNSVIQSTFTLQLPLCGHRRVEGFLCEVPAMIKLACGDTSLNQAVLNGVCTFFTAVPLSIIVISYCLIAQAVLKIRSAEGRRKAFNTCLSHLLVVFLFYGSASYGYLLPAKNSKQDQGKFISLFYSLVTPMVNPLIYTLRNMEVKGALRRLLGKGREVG
# Outline: as §1
# OR2C1 = tested on: T6, OR2C1
# T6 sequence (whole entry): T5 sequence (whole entry) with C149W
# Outline: as §1
# OR2C3 [3] = tested on: T7, OR2C3
# T7 sequence (whole entry): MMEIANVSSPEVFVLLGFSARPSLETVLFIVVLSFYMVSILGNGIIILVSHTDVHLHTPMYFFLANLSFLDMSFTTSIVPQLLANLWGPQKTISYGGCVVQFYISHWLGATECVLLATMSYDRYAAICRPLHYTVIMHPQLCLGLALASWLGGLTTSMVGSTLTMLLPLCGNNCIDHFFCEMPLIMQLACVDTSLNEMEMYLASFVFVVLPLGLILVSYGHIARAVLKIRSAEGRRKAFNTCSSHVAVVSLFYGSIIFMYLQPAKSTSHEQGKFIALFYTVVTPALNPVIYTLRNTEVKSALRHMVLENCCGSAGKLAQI
# Outline: as §1
# OR2C3 [4] = tested on: T8, OR2C3; remark: listed apart in the source
# T8 sequence (whole entry): T7 sequence (whole entry) with A20T, V289L
# Outline: as §1
# OR2D2 (Homo sapiens) = biological target: T9, OR2D2 (Homo sapiens) (UniProt Q9H210)
# T9 sequence (whole entry): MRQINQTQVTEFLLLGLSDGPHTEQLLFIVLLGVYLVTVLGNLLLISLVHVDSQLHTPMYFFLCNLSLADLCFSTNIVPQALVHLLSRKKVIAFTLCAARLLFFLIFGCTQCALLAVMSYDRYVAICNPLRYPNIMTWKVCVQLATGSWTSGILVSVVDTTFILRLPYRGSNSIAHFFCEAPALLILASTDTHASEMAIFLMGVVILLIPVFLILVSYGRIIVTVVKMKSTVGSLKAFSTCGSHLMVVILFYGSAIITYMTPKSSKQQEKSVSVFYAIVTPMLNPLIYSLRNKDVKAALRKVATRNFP
# Outline: as §1
# OR2D2 S148P I163T M202T = tested on: T10, OR2D2 S148P I163T M202T
# T10 sequence (whole entry): T9 sequence (whole entry) with S148P, I163T, M202T
# Outline: as §1
# OR2D3 (Homo sapiens) = biological target: T11, OR2D3 (Homo sapiens) (UniProt Q8NGH3)
# T11 sequence (whole entry): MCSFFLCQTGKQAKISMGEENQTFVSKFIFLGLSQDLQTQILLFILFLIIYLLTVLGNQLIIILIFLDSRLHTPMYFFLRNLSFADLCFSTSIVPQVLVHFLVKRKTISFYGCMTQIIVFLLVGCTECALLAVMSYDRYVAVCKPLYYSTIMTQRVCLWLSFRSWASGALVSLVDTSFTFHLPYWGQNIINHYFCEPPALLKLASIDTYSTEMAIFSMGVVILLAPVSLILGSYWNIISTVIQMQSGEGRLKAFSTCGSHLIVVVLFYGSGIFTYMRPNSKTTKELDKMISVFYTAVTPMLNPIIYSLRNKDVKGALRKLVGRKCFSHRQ
# Outline: as §1
# OR2D3 R155W = tested on: T12, OR2D3 R155W
# T12 sequence (whole entry): T11 sequence (whole entry) with R155W
# Outline: as §1
# OR2C3 (Homo sapiens) = biological target: T13, OR2C3 (Homo sapiens) (UniProt Q8N628)
# T13 sequence (whole entry): T7 sequence (whole entry) with A20T, S68P, V289L
# Outline: as §1
# 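Also: active if original authors judged signal statistically different from baseline.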
structure (smiles),measurement,setting,value
CCCCCC1COCCC1OC(C)=O (stereo not drawn),odorant receptor agonist call,OR2B3 (Homo sapiens),inactive
CCCCCCCCC(OC(C)=O)OC(C)=O,odorant receptor agonist call,OR2B3 (Homo sapiens),inactive
CC(CC=O)c1ccc(C(C)(C)C)cc1 (stereo not drawn),odorant receptor agonist call,OR2B3 (Homo sapiens),inactive
CCCCC1CCC(=O)O1 (stereo not drawn),odorant receptor agonist call,OR2B3 (Homo sapiens),inactive
CCC1OC(=O)C(O)=C1C (stereo not drawn),odorant receptor agonist call,OR2B3 (Homo sapiens),inactive
same,odorant receptor agonist call,OR2B6 (Homo sapiens),inactive
same,odorant receptor agonist call,OR2BB [1],inactive
same,odorant receptor agonist call,OR2BB [2],inactive
same,odorant receptor agonist call,OR2C1 (Homo sapiens),inactive
same,odorant receptor agonist call,OR2C1,inactive
same,odorant receptor agonist call,OR2C3 [3],inactive
same,odorant receptor agonist call,OR2C3 [4],inactive
same,odorant receptor agonist call,OR2D2 (Homo sapiens),inactive
same,odorant receptor agonist call,OR2D2 S148P I163T M202T,inactive
same,odorant receptor agonist call,OR2D3 (Homo sapiens),inactive
same,odorant receptor agonist call,OR2D3 R155W,inactive
Cc1occc(=O)c1OC(=O)C(C)C,odorant receptor agonist call,OR2B3 (Homo sapiens),inactive
CCOC(=O)CC1(C)OCCO1,odorant receptor agonist call,OR2B3 (Homo sapiens),inactive
CCCC(C)C(=O)OCC (stereo not drawn),odorant receptor agonist call,OR2B3 (Homo sapiens),inactive
CC(C)CCCC(C)(C)O,odorant receptor agonist call,OR2B3 (Homo sapiens),inactive
C=CC(C)(CCC=C(C)C)OC(C)=O (stereo not drawn),odorant receptor agonist call,OR2B3 (Homo sapiens),inactive
CC=CC(=O)C1C(C)=CCCC1(C)C (stereo not drawn),odorant receptor agonist call,OR2B3 (Homo sapiens),inactive
CC(C)=CCCC(C)CC=O (stereo not drawn),odorant receptor agonist call,OR2B3 (Homo sapiens),inactive
CC(C)(C)C1CCCCC1OCCCCO (stereo not drawn),odorant receptor agonist call,OR2B3 (Homo sapiens),inactive
COc1ccc(C)cc1,odorant receptor agonist call,OR2B3 (Homo sapiens),inactive
CCC=C(C)C(O)CCCCC (stereo not drawn),odorant receptor agonist call,OR2B3 (Homo sapiens),inactive
CCCCCCC=CCCC=O,odorant receptor agonist call,OR2B3 (Homo sapiens),inactive
same,odorant receptor agonist call,OR2B6 (Homo sapiens),inactive
same,odorant receptor agonist call,OR2BB [1],inactive
same,odorant receptor agonist call,OR2BB [2],inactive
same,odorant receptor agonist call,OR2C1 (Homo sapiens),inactive
same,odorant receptor agonist call,OR2C1,inactive
same,odorant receptor agonist call,OR2C3 (Homo sapiens),inactive
same,odorant receptor agonist call,OR2D2 (Homo sapiens),inactive
same,odorant receptor agonist call,OR2D2 S148P I163T M202T,inactive
same,odorant receptor agonist call,OR2D3 (Homo sapiens),inactive
same,odorant receptor agonist call,OR2D3 R155W,inactive
CC1CC(C)(c2ccccc2)CO1 (stereo not drawn),odorant receptor agonist call,OR2B3 (Homo sapiens),inactive
COC1CC2CC1C1CC(C=O)CC21 (stereo not drawn),odorant receptor agonist call,OR2B3 (Homo sapiens),inactive
C=CCOC(=O)COCCC(C)C,odorant receptor agonist call,OR2B3 (Homo sapiens),inactive
CCCCCC1C(=O)CCC1CC(=O)OC (stereo not drawn),odorant receptor agonist call,OR2B3 (Homo sapiens),inactive
CC(=O)C=CC1=C(C)CCCC1(C)C,odorant receptor agonist call,OR2B3 (Homo sapiens),active
CC1=C(O)C(=O)OC1C (stereo not drawn),odorant receptor agonist call,OR2B3 (Homo sapiens),inactive
same,odorant receptor agonist call,OR2B6 (Homo sapiens),inactive
same,odorant receptor agonist call,OR2BB [1],inactive
same,odorant receptor agonist call,OR2BB [2],inactive
same,odorant receptor agonist call,OR2C1 (Homo sapiens),inactive
same,odorant receptor agonist call,OR2C1,inactive
same,odorant receptor agonist call,OR2C3 [3],inactive
same,odorant receptor agonist call,OR2C3 [4],inactive
same,odorant receptor agonist call,OR2D2 (Homo sapiens),inactive
same,odorant receptor agonist call,OR2D2 S148P I163T M202T,inactive
same,odorant receptor agonist call,OR2D3 (Homo sapiens),inactive
same,odorant receptor agonist call,OR2D3 R155W,inactive
CCc1ccc(CC(C)(C)C=O)cc1,odorant receptor agonist call,OR2B3 (Homo sapiens),inactive
CCC1OC(C)=C(O)C1=O (stereo not drawn),odorant receptor agonist call,OR2B3 (Homo sapiens),inactive
same,odorant receptor agonist call,OR2B6 (Homo sapiens),inactive
same,odorant receptor agonist call,OR2BB [1],inactive
same,odorant receptor agonist call,OR2BB [2],inactive
same,odorant receptor agonist call,OR2C1 (Homo sapiens),inactive
same,odorant receptor agonist call,OR2C1,inactive
same,odorant receptor agonist call,OR2C3 [3],inactive
same,odorant receptor agonist call,OR2C3 [4],inactive
same,odorant receptor agonist call,OR2D2 (Homo sapiens),inactive
same,odorant receptor agonist call,OR2D2 S148P I163T M202T,inactive
same,odorant receptor agonist call,OR2D3 (Homo sapiens),inactive
same,odorant receptor agonist call,OR2D3 R155W,inactive
Cc1ccc(C(C)C)cc1O,odorant receptor agonist call,OR2B3 (Homo sapiens),inactive
CC1=CCC2CC1C2(C)C (stereo not drawn),odorant receptor agonist call,OR2B3 (Homo sapiens),inactive
OCc1ccccc1,odorant receptor agonist call,OR2B3 (Homo sapiens),inactive
CCC(=O)C=CC1C(C)=CCCC1(C)C (stereo not drawn),odorant receptor agonist call,OR2B3 (Homo sapiens),inactive
CC1=C(O)C(=O)C(C)O1 (stereo not drawn),odorant receptor agonist call,OR2B3 (Homo sapiens),inactive
same,odorant receptor agonist call,OR2B6 (Homo sapiens),inactive
same,odorant receptor agonist call,OR2BB [1],inactive
same,odorant receptor agonist call,OR2BB [2],inactive
same,odorant receptor agonist call,OR2C1 (Homo sapiens),inactive
same,odorant receptor agonist call,OR2C1,inactive
same,odorant receptor agonist call,OR2C3 [3],inactive
same,odorant receptor agonist call,OR2C3 [4],inactive
same,odorant receptor agonist call,OR2D2 (Homo sapiens),inactive
same,odorant receptor agonist call,OR2D2 S148P I163T M202T,inactive
same,odorant receptor agonist call,OR2D3 (Homo sapiens),inactive
same,odorant receptor agonist call,OR2D3 R155W,inactive
CCCC(S)CCOC(C)=O (stereo not drawn),odorant receptor agonist call,OR2B3 (Homo sapiens),inactive
same,odorant receptor agonist call,OR2B6 (Homo sapiens),inactive
same,odorant receptor agonist call,OR2BB [1],inactive
same,odorant receptor agonist call,OR2BB [2],inactive
same,odorant receptor agonist call,OR2C1 (Homo sapiens),inactive
same,odorant receptor agonist call,OR2C1,inactive
same,odorant receptor agonist call,OR2C3 [3],inactive
same,odorant receptor agonist call,OR2C3 [4],inactive
same,odorant receptor agonist call,OR2D2 (Homo sapiens),inactive
same,odorant receptor agonist call,OR2D2 S148P I163T M202T,inactive
same,odorant receptor agonist call,OR2D3 (Homo sapiens),inactive
same,odorant receptor agonist call,OR2D3 R155W,inactive
CCC(=O)O,odorant receptor agonist call,OR2C1 (Homo sapiens),inactive
CC(C)=CCCC(C)=CCO,odorant receptor agonist call,OR2B3 (Homo sapiens),inactive
same,odorant receptor agonist call,OR2C1 (Homo sapiens),inactive
